Assay results from ChEMBL document CHEMBL4014306, “Pyrazolopyrimidines as Potent Stimulators for Transient Receptor Potential Canonical 3/6/7 Channels” (J Med Chem, 2017).
The source made the active and inactive calls. The rule behind the calls is not given here.

Experiments:
[1] = biological target: T1, Short transient receptor potential channel 4 (Mus musculus) (UniProt Q9QUQ5); test: Agonist activity at mouse TRPC4beta expressed in HEK293 cells co-expressing MOR assessed as increase in intracellular calcium level at 33 uM measured for 2.5 mins by Fluo-8-AM dye-based fluorescence assay; format: cell-based
T1 sequence (whole entry): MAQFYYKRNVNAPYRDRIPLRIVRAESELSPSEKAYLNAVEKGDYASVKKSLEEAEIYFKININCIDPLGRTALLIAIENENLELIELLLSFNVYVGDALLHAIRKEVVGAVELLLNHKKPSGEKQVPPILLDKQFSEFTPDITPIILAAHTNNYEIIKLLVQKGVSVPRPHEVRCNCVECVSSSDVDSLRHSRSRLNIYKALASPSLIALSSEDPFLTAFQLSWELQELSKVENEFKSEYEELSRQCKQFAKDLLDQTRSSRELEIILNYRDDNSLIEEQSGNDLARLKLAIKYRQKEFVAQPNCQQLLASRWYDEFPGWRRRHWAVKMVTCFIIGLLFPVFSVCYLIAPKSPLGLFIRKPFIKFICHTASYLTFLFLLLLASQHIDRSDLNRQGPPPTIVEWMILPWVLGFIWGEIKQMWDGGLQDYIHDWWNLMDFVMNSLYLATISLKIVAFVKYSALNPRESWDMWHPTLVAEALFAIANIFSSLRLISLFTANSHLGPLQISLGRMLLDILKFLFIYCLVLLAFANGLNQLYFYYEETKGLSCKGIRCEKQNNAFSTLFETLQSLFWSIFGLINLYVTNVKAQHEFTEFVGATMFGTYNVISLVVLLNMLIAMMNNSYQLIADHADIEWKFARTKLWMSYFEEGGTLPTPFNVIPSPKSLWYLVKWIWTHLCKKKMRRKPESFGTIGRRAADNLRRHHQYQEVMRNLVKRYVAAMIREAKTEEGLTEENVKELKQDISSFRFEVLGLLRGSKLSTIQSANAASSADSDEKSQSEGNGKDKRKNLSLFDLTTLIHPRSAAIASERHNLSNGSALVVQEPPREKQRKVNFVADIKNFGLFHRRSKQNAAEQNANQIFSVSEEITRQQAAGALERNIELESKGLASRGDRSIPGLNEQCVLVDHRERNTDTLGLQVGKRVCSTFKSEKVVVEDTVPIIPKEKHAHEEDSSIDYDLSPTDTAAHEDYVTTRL

[2] = biological target: Transient receptor potential cation channel subfamily M member 8 (Mus musculus) (UniProt Q8R4D5); test: Inhibition of mouse TRPM8 expressed in HEK293 cells assessed as decrease in menthol-evoked increase in intracellular calcium level at 22 uM preincubated for 2 mins followed by menthol addition measured for 2.5 mins by Fluo8-AM dye-based fluorescence assay relative to control
Chain of Transient receptor potential cation channel subfamily M member 8 (Mus musculus) (Q8R4D5 whole entry, the tested form may be a part): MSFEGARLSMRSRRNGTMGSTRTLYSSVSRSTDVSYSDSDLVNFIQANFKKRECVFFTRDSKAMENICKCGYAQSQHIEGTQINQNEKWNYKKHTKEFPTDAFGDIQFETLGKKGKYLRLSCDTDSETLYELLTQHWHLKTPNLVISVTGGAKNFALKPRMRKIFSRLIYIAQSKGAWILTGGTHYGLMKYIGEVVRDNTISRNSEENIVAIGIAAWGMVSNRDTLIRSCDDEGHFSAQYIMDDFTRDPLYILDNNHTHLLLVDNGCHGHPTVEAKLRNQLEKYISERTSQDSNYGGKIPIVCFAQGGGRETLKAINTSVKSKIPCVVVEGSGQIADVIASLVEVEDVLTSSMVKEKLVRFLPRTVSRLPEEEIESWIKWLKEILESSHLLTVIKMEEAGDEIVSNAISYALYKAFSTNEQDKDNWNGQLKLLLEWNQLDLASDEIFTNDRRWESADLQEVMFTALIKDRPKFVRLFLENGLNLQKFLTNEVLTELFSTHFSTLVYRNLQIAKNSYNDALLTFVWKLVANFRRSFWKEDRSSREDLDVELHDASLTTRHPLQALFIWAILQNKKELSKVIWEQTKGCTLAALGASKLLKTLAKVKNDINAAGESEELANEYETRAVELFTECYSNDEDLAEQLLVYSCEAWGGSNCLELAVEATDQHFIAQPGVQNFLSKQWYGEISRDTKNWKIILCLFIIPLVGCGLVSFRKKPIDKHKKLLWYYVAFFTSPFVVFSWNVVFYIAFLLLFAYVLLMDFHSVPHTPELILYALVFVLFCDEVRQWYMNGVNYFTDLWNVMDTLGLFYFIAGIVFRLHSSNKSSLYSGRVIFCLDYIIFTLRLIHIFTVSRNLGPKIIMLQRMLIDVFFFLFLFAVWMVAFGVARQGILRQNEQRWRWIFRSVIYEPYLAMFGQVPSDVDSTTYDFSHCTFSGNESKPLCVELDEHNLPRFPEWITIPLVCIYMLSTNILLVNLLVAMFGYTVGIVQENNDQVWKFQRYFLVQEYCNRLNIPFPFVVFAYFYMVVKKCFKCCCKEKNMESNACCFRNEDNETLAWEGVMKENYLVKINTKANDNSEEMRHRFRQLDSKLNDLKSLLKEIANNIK

[3] = biological target: T2, Short transient receptor potential channel 6 (Mus musculus) (UniProt Q61143); test: Antagonist activity at mouse TRPC6 expressed in HEK293 cells co-expressing Gq11-PLCbeta fused M5 receptor assessed as channel desensitization at 20 to 100 uM at +80 mV in presence of 0.1 mM Ca2+ by whole cell patch-clamp method; format: cell-based
T2 sequence (whole entry): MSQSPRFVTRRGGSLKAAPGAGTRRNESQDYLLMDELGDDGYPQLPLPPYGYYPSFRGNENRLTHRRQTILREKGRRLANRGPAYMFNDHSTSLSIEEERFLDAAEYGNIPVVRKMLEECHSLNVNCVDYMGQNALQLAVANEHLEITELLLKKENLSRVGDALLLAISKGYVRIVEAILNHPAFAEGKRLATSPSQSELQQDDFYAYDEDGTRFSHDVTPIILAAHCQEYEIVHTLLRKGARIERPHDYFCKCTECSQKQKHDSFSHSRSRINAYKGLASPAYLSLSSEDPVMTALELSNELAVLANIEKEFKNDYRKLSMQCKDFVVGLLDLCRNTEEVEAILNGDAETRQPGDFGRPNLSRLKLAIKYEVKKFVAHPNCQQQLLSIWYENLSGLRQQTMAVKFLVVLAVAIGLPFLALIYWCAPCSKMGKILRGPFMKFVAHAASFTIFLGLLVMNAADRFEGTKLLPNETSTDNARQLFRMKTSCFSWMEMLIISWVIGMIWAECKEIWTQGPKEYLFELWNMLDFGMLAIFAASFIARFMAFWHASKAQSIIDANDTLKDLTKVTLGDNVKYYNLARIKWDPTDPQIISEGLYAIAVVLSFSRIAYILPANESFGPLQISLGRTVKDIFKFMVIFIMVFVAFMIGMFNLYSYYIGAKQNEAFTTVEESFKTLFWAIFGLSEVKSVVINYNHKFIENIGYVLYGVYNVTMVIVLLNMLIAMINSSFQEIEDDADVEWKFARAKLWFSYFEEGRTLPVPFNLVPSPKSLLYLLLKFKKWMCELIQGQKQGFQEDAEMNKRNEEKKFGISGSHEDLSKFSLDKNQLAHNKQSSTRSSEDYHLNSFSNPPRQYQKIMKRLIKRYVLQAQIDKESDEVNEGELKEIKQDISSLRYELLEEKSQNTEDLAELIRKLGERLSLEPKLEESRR
Summary of the method: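 Whole-cell clamp of TRPC6/M5 or TRPC7 HEK293 cells with 0.1 mM Ca2+ bath and 400 nM free Ca2+ pipette. Ramps +100 to −100 mV every 1 s. Increasing concentrations given consecutively by perfusion (TRPC6 highest 20–100 μM; TRPC7 up to 30 μM). Currents at positive and negative potentials followed for desensitization.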

[4] = biological target: T1, Short transient receptor potential channel 4 (Mus musculus); test: Agonist activity at mouse TRPC4beta expressed in HEK293 cells co-expressing MOR assessed as induction of membrane depolarization at 33 uM measured for 2.5 mins by FLIPR membrane potential dye-based fluorescence assay; format: cell-based
[5] = biological target: T1, Short transient receptor potential channel 4 (Mus musculus); test: Inhibition of mouse TRPC4beta expressed in HEK293 cells co-expressing MOR assessed as decrease in DAMGO-evoked membrane depolarization at 22 uM preincubated for 2 mins followed by DAMGO addition measured for 2.5 mins by FLIPR membrane potential dye-based fluorescence assay relative to control; format: cell-based
Summary of the method: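 Same TRP panel as for the stimulation tests, with FMP dye for TRPC4 and M5 and Fluo8-AM for TRPA1, V1 and M8. Compound applied for 2 min before the channel agonist (TRPC4: 1 μM DAMGO). Inhibition of the agonist response measured on a FlexStation at 32 °C.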

Activity [1] | inhibition [2] [%] | Activity [4] | inhibition [5] [%] | Structure (SMILES) | Activity [3]
inactive | 17 | inactive | 33 | CCOC(=O)N1CCC(c2cc(O)n3nc(C)c(-c4ccc(C(F)(F)F)cc4)c3n2)CC1 | inactive
inactive | – | inactive | – | Cc1nn2c(O)cc(C3CCN(C(=O)OCc4ccccc4)CC3)nc2c1-c1ccc(Cl)cc1 | inactive
inactive | 35 | inactive | 13 | Cc1nn2c(O)cc(C3CCN(C(=O)OCc4ccccc4)CC3)nc2c1-c1ccc(F)cc1 | inactive

Structure (SMILES) | Activity [1] | inhibition [2] [%] | Activity [4] | inhibition [5] [%] | Activity [3]
CCOC(=O)N1CCC(c2cc(O)n3nc(C)c(-c4ccc(F)cc4)c3n2)CC1 | inactive | 22 | inactive | – | inactive
